Measured values from ChEMBL document CHEMBL1152422, “Cytotoxic triterpenoids from the rhizomes of Astilbe chinensis” (J Nat Prod, 2009).

What was measured:
Type in all cases: functional, cell-based
A549 = assay: Cytotoxicity against human A549 cells by rapid colorimetric assay
How it was run: (§1)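 A549, SNU-1, K562 and HepG2 cells were grown in RPMI1640 and MEM with 10% FBS at 37 °C in a CO2 incubator before testing against the cell panel.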

SNU1 = assay: Cytotoxicity against human SNU1 cells by rapid colorimetric assay; how it was run: as §1
HL-60 = assay: Cytotoxicity against human HL60 cells by rapid colorimetric assay
How it was run: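 HL-60 human promyelocytic leukaemia cells were maintained in IMDM with 20% FBS at 37 °C in a CO2 incubator before testing against the cell panel.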

K562 = assay: Cytotoxicity against human K562 cells by rapid colorimetric assay; how it was run: as §1
HepG2 = assay: Cytotoxicity against human HepG2 cells by rapid colorimetric assay; how it was run: as §1

How did the IC50 (A549) turn out when `CC(=O)O[C@H]1CC[C@]2(C)[C@H]3CC=C4[C@@H]5[C@@H](C)[C@H](C)CC[C@]5(C)CC[C@@]4(C(=O)O)[C@]3(C)C[C@@H](O)[C@H]2C1(C)C` was run?
Its IC50 is > 10 µM.

And the IC50 (SNU1)?
Its IC50 is > 10 µM.

What about the IC50 (HL-60) of the same molecule?
The IC50 was 9.6 µM.

And the IC50 (K562)?
The IC50 was > 10 µM.

And the IC50 (HepG2)?
The IC50 was > 10 µM.

For `CC1(C)CC[C@]2(C)CC[C@]3(C(=O)O)C(=CC[C@@H]4[C@@]5(C)CC[C@H](O)[C@@](C)(CO)[C@@H]5[C@H](O)C[C@]43C)[C@@H]2C1`, which IC50 (A549) is on record?
Its IC50 is > 10 µM.

And the IC50 (SNU1)?
Its IC50 is > 10 µM.

What about the IC50 (HL-60) of the same molecule?
The IC50 was 3.5 µM.

What about the IC50 (K562) of the same molecule?
Its IC50 is > 10 µM.

And the IC50 (HepG2)?
Its IC50 is > 10 µM.

`CC(=O)O[C@@H]1CC[C@]2(C)[C@H]3CC=C4[C@@H]5CC(C)(C)CC[C@]5(C)CC[C@@]4(C(=O)O)[C@]3(C)CC[C@H]2C1(C)C` was tested. Which IC50 (A549) did it give?
The IC50 was > 10 µM.

And the IC50 (SNU1)?
The IC50 was > 10 µM.

And the IC50 (HL-60)?
The IC50 was 9.3 µM.

And the IC50 (K562)?
Its IC50 is > 10 µM.

And the IC50 (HepG2)?
Its IC50 is > 10 µM.

Which IC50 (A549) does the source give for `CC(=O)O[C@H]1CC[C@]2(C)[C@H]3CC=C4[C@@H]5[C@@H](C)[C@H](C)CC[C@]5(C)CC[C@@]4(C(=O)O)[C@]3(C)CC[C@H]2C1(C)C` here?
Its IC50 is > 10 µM.

What about the IC50 (SNU1) of the same molecule?
The IC50 was > 10 µM.

What about the IC50 (HL-60) of the same molecule?
The IC50 was 9.4 µM.

What about the IC50 (K562) of the same molecule?
Its IC50 is > 10 µM.

What about the IC50 (HepG2) of the same molecule?
Its IC50 is > 10 µM.

How did the IC50 (A549) turn out when `CC1(C)CC[C@]2(C)CC[C@]3(C(=O)O)C(=CC[C@@H]4[C@@]5(C)CC[C@H](O)C(C)(C)[C@@H]5CC[C@]43C)[C@@H]2C1` was run?
The IC50 was > 10 µM.

What about the IC50 (SNU1) of the same molecule?
Its IC50 is 9.3 µM.

What about the IC50 (HL-60) of the same molecule?
The IC50 was 8.9 µM.

What about the IC50 (K562) of the same molecule?
The IC50 was > 10 µM.

What about the IC50 (HepG2) of the same molecule?
The IC50 was > 10 µM.

For `CC(=O)O[C@H]1CC[C@]2(C)[C@H]3CC=C4[C@@H]5CC(C)(C)CC[C@]5(C)CC[C@@]4(C(=O)O)[C@]3(C)C[C@@H](O)[C@H]2C1(C)C`, which IC50 (A549) is on record?
Its IC50 is > 10 µM.

And the IC50 (SNU1)?
The IC50 was > 10 µM.

And the IC50 (HL-60)?
Its IC50 is 5.1 µM.

What about the IC50 (K562) of the same molecule?
Its IC50 is > 10 µM.

What about the IC50 (HepG2) of the same molecule?
Its IC50 is > 10 µM.

What does the source list for `CC(=O)O[C@@H]1CC[C@]2(C)[C@H]3CC=C4[C@@H]5[C@@H](C)[C@H](C)CC[C@]5(C)CC[C@@]4(C(=O)O)[C@]3(C)CC[C@H]2C1(C)C`?
IC50 (A549): > 10 µM; IC50 (SNU1): > 10 µM; IC50 (HL-60): 3.9 µM; IC50 (K562): > 10 µM; IC50 (HepG2): > 10 µM

Which IC50 (A549) does the source give for `CC1(C)CC[C@]2(C)CC[C@]3(C(=O)O)C(=CC[C@@H]4[C@@]5(C)CC[C@H](O)[C@](C)(CO)[C@@H]5CC[C@]43C)[C@@H]2C1` here?
Its IC50 is > 10 µM.

What about the IC50 (SNU1) of the same molecule?
The IC50 was > 10 µM.

What about the IC50 (HL-60) of the same molecule?
The IC50 was > 10 µM.

What about the IC50 (K562) of the same molecule?
The IC50 was > 10 µM.

What about the IC50 (HepG2) of the same molecule?
The IC50 was > 10 µM.

With `CC1(C)CC[C@]2(C)CC[C@]3(C(=O)O)C(=CC[C@@H]4[C@@]5(C)CC[C@@H](O)C(C)(C)C5=CC[C@]43C)[C@@H]2C1` as the molecule, how does the IC50 (A549) read?
Its IC50 is > 10 µM.

What about the IC50 (SNU1) of the same molecule?
The IC50 was > 10 µM.

What about the IC50 (HL-60) of the same molecule?
Its IC50 is > 10 µM.

And the IC50 (K562)?
The IC50 was > 10 µM.

And the IC50 (HepG2)?
The IC50 was > 10 µM.

`CC[C@@]1(O)C(=O)OCc2c1cc1n(c2=O)Cc2cc3ccccc3nc2-1` [CAMPTOTHECIN] was tested. Which IC50 (HL-60) did it give?
The IC50 was 0.8 µM.

With `C[C@H]1[C@H](C)CC[C@]2(C)CC[C@]3(C(=O)O)C(=CC[C@@H]4[C@@]5(C)CC[C@H](O)C(C)(C)[C@@H]5CC[C@]43C)[C@H]12` as the molecule, how does the IC50 (A549) read?
Its IC50 is > 10 µM.

What about the IC50 (SNU1) of the same molecule?
Its IC50 is > 10 µM.

What about the IC50 (HL-60) of the same molecule?
The IC50 was 8.2 µM.

What about the IC50 (K562) of the same molecule?
The IC50 was > 10 µM.

And the IC50 (HepG2)?
The IC50 was > 10 µM.

Which IC50 (A549) does the source give for `COc1cccc2c1C(=O)c1c(O)c3c(c(O)c1C2=O)C[C@@](O)(C(=O)CO)C[C@@H]3O[C@H]1C[C@H](N)[C@H](O)[C@H](C)O1` [DOXORUBICIN] here?
Its IC50 is 2.2 µM.

What about the IC50 (SNU1) of the same molecule?
Its IC50 is 4 µM.

What about the IC50 (K562) of the same molecule?
The IC50 was 2.5 µM.

What does the source list for `C=C1[C@@H]2[C@H](O)C[C@]3(C)[C@H](CC=C4[C@@H]5CC(C)(C)CC[C@]5(C)CC[C@]43C(=O)O)[C@@]2(C)CC[C@@H]1O`?
IC50 (A549): > 10 µM; IC50 (SNU1): > 10 µM; IC50 (HL-60): > 10 µM; IC50 (K562): > 10 µM; IC50 (HepG2): > 10 µM

How did the IC50 (A549) turn out when `C[C@H]1[C@H](C)CC[C@]2(C)CC[C@]3(C(=O)O)C(=CC[C@@H]4[C@@]5(C)CC[C@H](O)[C@](C)(CO)[C@@H]5[C@H](O)C[C@]43C)[C@H]12` was run?
The IC50 was > 10 µM.

What about the IC50 (SNU1) of the same molecule?
Its IC50 is > 10 µM.

And the IC50 (HL-60)?
The IC50 was > 10 µM.

What about the IC50 (K562) of the same molecule?
Its IC50 is > 10 µM.

And the IC50 (HepG2)?
Its IC50 is > 10 µM.
